Measurements published in ChEMBL document CHEMBL1126622, “2-substituted 1,2-dihydro-3H-dibenz[de,h]isoquinoline-1,3-diones. A new class of antitumor agent” (J Med Chem, 1993).

Assays:
[1] = The quotient of the IC50 is the myocytes divided by the mean IC50 in the four cell lines (UACC375,OVCAR3,L1210 sensitive,L1210 resistant); type: ADME; settings: read-out: Toxicity ratio
In short: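 Ratio of the myocyte IC50 (1-h exposure, ATP/protein ratio read-out) to the mean tumor-cell IC50 across the four lines, UACC375 and OVCAR3 by SRB, sensitive and resistant L1210 by MTT.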

L1210 [2] = assay: Tested against L1210 resistant murine leukemia cells by MTT tetrazolium dye assay; type: functional, cell-based; settings: Mus musculus
In short: (§1)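 Suspension L1210 cells (drug-sensitive and multidrug-resistant lines), 50 000/well, drug added day 2 from DMSO stock serially diluted in PBS pH 7.4, 10^1–10^-5 μg/mL in half-log steps, final DMSO ≤0.1%; continuous 6-day exposure at 37 °C, 5% CO2; MTT added 4 h, formazan dissolved in DMSO, A570; percent of untreated control; six wells per concentration, IC50s averaged.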

[3] = Tested against UACC375 human melanoma cancer cells by sulforhodamine B (SRB) assay; type: functional, cell-based; settings: Cancer cell lines
In short: (§2)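 Adherent UACC375 melanoma and OVCAR3 ovarian cells, SRB assay: plating and dosing as for MTT (50 000/well, 10^1–10^-5 μg/mL half-log, DMSO ≤0.1%), 8-day exposure; fixed with 10% TCA 1 h at 4 °C, stained 30 min with 0.4% SRB in 1% acetic acid, dye dissolved in 10 mM Tris base pH 10.5, OD 564 nm; six wells per concentration, IC50s averaged.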

OVCAR-3 = assay: Tested against OVCAR-3 human ovarian cancer cells by sulforhodamine B (SRB) assay; type: functional, cell-based; in short: as §2
[4] = Tested for in vitro for cardiotoxicity by performing neonatal rat heart myocyte assay method; type: functional
In short: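 Neonatal rat heart myocytes exposed to drug for 1 h; cytotoxicity read as cellular ATP/protein ratio relative to untreated controls; IC50 is the 1-h concentration halving this ratio.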

[5] = Average mean for IC50 values in the four cell lines (UACC375,OVCAR3,L1210 sensitive,L1210 resistant); type: functional; parameters: unit not given here
In short: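 Mean of the IC50 values from the four tumor lines: UACC375 and OVCAR3 by SRB (8-day exposure), sensitive and resistant L1210 by MTT (6-day continuous exposure).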

L1210 [6] = assay: Tested against L1210 sensitive murine leukemia cells by MTT tetrazolium dye assay; type: functional, cell-based; settings: Mus musculus; in short: as §1
[7] = Acid dissociation constant was determined; type: ADME
In short: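 Hydrochloride salt (0.165 mmol) dissolved in 0.982 N HCl to give 1 mequiv acid beyond amine protonation; stirred and titrated with 0.926 N NaOH with pH-meter monitoring.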

B16 [8] = assay: Tested for percent tumor growth inhibition in B16 melanoma cells after intraperitoneal dose of 30 mg/kg in mice; settings: Mus musculus, B16, ip; read-out: TGI
L1210 [9] = assay: Tested for percent increase in life span in L1210 leukemia cells after intraperitoneal dose of 45 mg/kg in mice; type: functional; settings: Mus musculus, L1210, ip
In short: (§3)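 Standard NCI protocol: leukemia cells implanted intraperitoneally, with drug given ip on days 1, 5 and 9. Read-out is percent increase in life span, 100 × (treated life span − control life span)/control life span.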

L1210 [10] = assay: Tested for percent increase in life span in L1210 leukemia cells after intraperitoneal dose of 30 mg/kg in mice; type: functional; settings: Mus musculus, L1210, ip; in short: as §3
COLO 480 = assay: Tested against human colon carcinoma COLO 480 cell line in vitro; type: functional, cell-based
In short: (§4)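 Human colon carcinoma lines, MTT assay: 50 000 cells/well, drug added day 2 (DMSO stock diluted in PBS pH 7.4, 10^1–10^-5 μg/mL half-log steps, final DMSO ≤0.1%), 6-day exposure at 37 °C, 5% CO2; MTT 4 h, formazan in DMSO read at 570 nm vs untreated control; six wells per concentration, IC50 averaged.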

COLO 205 = assay: Tested against human colon carcinoma COLO 205 cell line in vitro; type: functional, cell-based; in short: as §4
HCT-15 = assay: Tested against human colon carcinoma HCT 15 cell line in vitro; type: functional, cell-based; in short: as §4
B16 [11] = assay: Tested for percent tumor growth inhibition in B16 melanoma cells after intraperitoneal dose of 15 mg/kg in mice; settings: Mus musculus, B16, ip; read-out: TGI
L1210 [12] = assay: Tested for percent increase in life span in L1210 leukemia cells after intraperitoneal dose of 5 mg/kg in mice; type: functional; settings: Mus musculus, L1210, ip
In short: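 Standard NCI protocol: leukemia cells implanted intraperitoneally, with drug given ip once daily on days 1–5. Read-out is percent increase in life span, 100 × (treated life span − control life span)/control life span.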

LoVo = assay: Tested against human colon carcinoma LoVo cell line in vitro; type: functional, cell-based; in short: as §4
L1210 [13] = assay: Tested for percent increase in life span in L1210 leukemia cells after intraperitoneal dose of 15 mg/kg in mice; type: functional; settings: Mus musculus, L1210, ip; in short: as §3
HT-29 = assay: Tested against human colon carcinoma HT 29 cell line in vitro; type: functional, cell-based; in short: as §4

Row | Compound | IC50 (L1210 [2]) [µM] | IC50 (OVCAR-3) [µM] | IC50 (L1210 [6]) [µM] | selectivity ratio [1] | IC50 [3] [µM] | IC50 [4] [µM] | Average [5] | pKa [7] | inhibition in vivo at 30 mg/kg (B16 [8]) [%] | ILS at 45 mg/kg (L1210 [9]) [%] | ILS at 30 mg/kg (L1210 [10]) [%] | IC50 (COLO 480) [µM] | IC50 (COLO 205) [µM] | IC50 (HCT-15) [µM] | inhibition in vivo at 15 mg/kg (B16 [11]) [%] | ILS at 5 mg/kg (L1210 [12]) [%] | IC50 (LoVo) [µM] | ILS at 15 mg/kg (L1210 [13]) [%] | IC50 (HT-29) [µM]
1 | O=C1c2cccc3cc4ccccc4c(c23)C(=O)N1CCc1ccccn1 | 15.5 | 3.87 | 6.44 | > 3 | 6.44 | > 25 | 8054 | 5.4 |  |  |  |  |  |  |  |  |  |  | 
2 | CCN1CCCC(N2C(=O)c3cccc4cc5ccccc5c(c34)C2=O)C1 (stereo not drawn) | 0.609 | 1.19 | 0.635 | 8.3 | 1.65 | 8.76 | 1020 |  |  |  |  |  |  |  |  |  |  |  | 
3 | CN(C)CCN1C(=O)c2cccc3cc(N)cc(c23)C1=O [AMONAFIDE] | 0.625 | 2.18 | 0.625 | 36 | 2.03 | 48.4 | 1365 | 7.3 | 23 | 87.5 | 45 |  |  |  |  |  |  |  | 
4 | CN(C)CCN1C(=O)c2cccc3cc4ccccc4c(c23)C1=O [AZONAFIDE] | 0.007 | 0.057 | 0.007 | 56 | 0.071 | 1.98 | 36 | 7.3 |  | 79 | 62.5 | 0.003 | 0.036 | 0.008 | 74 | 90 | 0.006 | 25 | 0.063
5 | O=C1c2cccc3cc4ccccc4c(c23)C(=O)N1N1CC1 | 0.791 | 7.91 | 0.791 |  | 2.53 |  | 3006 |  |  |  |  |  |  |  |  |  |  |  | 
6 | O=C1c2cccc3cc4ccccc4c(c23)C(=O)N1c1cccnc1 | 0.554 | 1.94 | 0.544 | > 20 | 2.49 | > 25 | 1380 |  |  |  |  |  |  |  |  |  |  |  | 
7 | O=C1c2cccc3cc4ccccc4c(c23)C(=O)N1Cc1cccnc1 | 2.67 | 8.02 | 1.87 | > 4 | 11.4 | > 25 | 5983 |  |  |  |  |  |  |  |  |  |  |  | 
8 | O=C1c2cccc3cc4ccccc4c(c23)C(=O)N1Cc1ccccn1 | 26.7 | 17.4 | 26.7 | > 1 | 12 | > 25 | 20722 |  |  |  |  |  |  |  |  |  |  |  | 
9 | O=C1c2cccc3cc4ccccc4c(c23)C(=O)N1CCN1CCOCC1 | 0.512 | 0.639 | 0.512 | > 50 | 0.511 | > 25 | 544 |  |  |  |  |  |  |  |  |  |  |  | 
10 | CN(C)c1ccc(N2C(=O)c3cccc4cc5ccccc5c(c34)C2=O)cc1 | 1.79 | 16.2 | 0.187 | 8 | 4.98 | 37.3 | 4537 |  |  |  |  |  |  |  |  |  |  |  | 

More lines, main results first:

Row | IC50 (L1210 [2]) [µM] | IC50 (OVCAR-3) [µM] | IC50 (L1210 [6]) [µM] | Compound | selectivity ratio [1] | IC50 [3] [µM] | IC50 [4] [µM] | Average [5] | pKa [7] | inhibition in vivo at 30 mg/kg (B16 [8]) [%] | ILS at 45 mg/kg (L1210 [9]) [%] | ILS at 30 mg/kg (L1210 [10]) [%] | IC50 (COLO 480) [µM] | IC50 (COLO 205) [µM] | IC50 (HCT-15) [µM] | inhibition in vivo at 15 mg/kg (B16 [11]) [%] | ILS at 5 mg/kg (L1210 [12]) [%] | IC50 (LoVo) [µM] | ILS at 15 mg/kg (L1210 [13]) [%] | IC50 (HT-29) [µM]
11 | 0.082 | 0.462 | 0.054 | CN(C)CCCN1C(=O)c2cccc3cc4ccccc4c(c23)C1=O | 113 | 0.245 | 11.4 | 211 | 7.3 |  |  |  |  |  |  |  |  |  |  | 
12 | 0.463 | 1.97 | 0.174 | O=C1c2cccc3cc4ccccc4c(c23)C(=O)N1CCN1CCNCC1 | 8.8 | 0.463 | 6.71 | 767 |  |  |  |  |  |  |  |  |  |  |  | 
13 | 0.055 | 0.214 | 0.036 | CCN1CCCC1CN1C(=O)c2cccc3cc4ccccc4c(c23)C1=O (stereo not drawn) | 143 | 0.119 | 15.2 | 106 |  |  |  |  |  |  |  |  |  |  |  | 
14 | 0.051 | 0.089 | 0.051 | O=C1c2cccc3cc4ccccc4c(c23)C(=O)N1CCN1CCCCC1 | 13 | 0.178 | 10.4 | 92 |  |  |  |  |  |  |  |  |  |  |  | 
15 | 0.0206 | 0.044 | 0.01 | CNCCN1C(=O)c2cccc3cc4ccccc4c(c23)C1=O | 211 | 0.059 | 7.06 | 33 |  |  |  |  |  |  |  |  |  |  |  | 
16 | 0.0118 | 0.066 | 0.0145 | O=C1c2cccc3cc4ccccc4c(c23)C(=O)N1CCN1CCCC1 | 28 | 0.039 | 0.92 | 33 |  |  |  |  |  |  |  |  |  |  |  | 
17 | 0.142 | 0.163 | 0.076 | O=C1c2cccc3cc4ccccc4c(c23)C(=O)N1CCCN(CCO)CCO | 60 | 0.217 | 8.91 | 150 |  |  |  |  |  |  |  |  |  |  |  | 
18 | 0.041 | 0.081 | 0.018 | O=C1c2cccc3cc4ccccc4c(c23)C(=O)N1CCNCCO | 18 | 0.067 | 0.943 | 52 |  |  |  |  |  |  |  |  |  |  |  | 
19 | 0.148 | 2.43 | 0.207 | O=C1c2cccc3cc4ccccc4c(c23)C(=O)N1c1ncc[nH]1 |  | 1.62 |  | 1103 |  |  |  |  |  |  |  |  |  |  |  | 
20 | 0.056 | 0.203 | 0.051 | CN1CCCC1CCN1C(=O)c2cccc3cc4ccccc4c(c23)C1=O (stereo not drawn) | 57 | 0.19 | 7.08 | 125 |  |  |  |  |  |  |  |  |  |  |  | 
